What was measured:
[1] = Cytotoxicity against human HepG2 cells assessed as cellular ATP level at 100 uM after 1 day by ATPLite assay relative to control; assay type: cell-based; settings: read-out: Activity
CYP3A4 = CYP3A4 (Homo sapiens, UniProt P08684); experiment: Inhibition of CYP3A4 (unknown origin) expressed in insect cells at 10 uM using testosterone as substrate after 15 mins by HPLC analysis relative to control; assay type: ADME; settings: recombinant CYP3A4 expressed in insect cells, probe testosterone
Chain of CYP3A4 (P08684 whole entry): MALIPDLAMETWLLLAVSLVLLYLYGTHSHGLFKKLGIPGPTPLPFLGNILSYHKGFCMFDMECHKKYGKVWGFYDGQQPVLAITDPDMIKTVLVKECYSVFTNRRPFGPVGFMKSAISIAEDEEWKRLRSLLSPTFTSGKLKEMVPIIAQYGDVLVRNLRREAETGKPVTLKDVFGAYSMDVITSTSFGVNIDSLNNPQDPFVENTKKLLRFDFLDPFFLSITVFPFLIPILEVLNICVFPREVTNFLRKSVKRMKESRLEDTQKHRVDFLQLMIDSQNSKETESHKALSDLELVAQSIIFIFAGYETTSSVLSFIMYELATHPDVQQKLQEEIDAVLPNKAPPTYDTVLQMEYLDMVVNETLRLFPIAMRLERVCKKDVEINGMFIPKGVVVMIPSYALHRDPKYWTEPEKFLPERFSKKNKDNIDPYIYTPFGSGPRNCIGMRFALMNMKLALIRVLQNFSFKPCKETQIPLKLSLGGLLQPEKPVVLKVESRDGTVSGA
Summary of the method: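 Testosterone substrate at 100 μmol/L with 10 nmol/L insect-cell-expressed CYP3A4 and 10 μmol/L test compound, incubated 15 min at 37 °C. 6β-hydroxytestosterone quantified by HPLC with UV detection.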

[2] = Lipophilicity, log D of the compound at pH 7.4 by HPLC analysis; assay type: physicochemical; settings: buffer
Summary of the method: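 At pH 7.4, log D derived from HPLC retention time relative to standard compounds.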

[3] = Inhibition of H+/K+-ATPase in porcine stomach gastric mucosal microsomes assessed as reduction in inorganic phosphate production using ATP as substrate preincubated for 30 mins followed by ATP addition in presence of KCl at pH 6.5 by malachite green reagent based colorimetric assay; design: species or system Sus scrofa
Rattus norvegicus = experiment: Inhibition of histamine-induced acid secretion in Jcl:Sprague-Dawley rat gastric at 1 mg/kg, iv pretreated for 3 mins after pylorus ligation followed by histamine.2HCl treatment measured after 3 hrs by titration method relative to control; assay type: functional
Summary of the method: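 Anesthetized rats dosed iv at 1 mg/kg. Total acid output over 3 h after histamine injection compared with vehicle-treated rats.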

[4] = AUC in Sprague-Dawley rat plasma at 0.2 mg/kg, iv administered as cassette dose by LC-MS/MS analysis; assay type: ADME, organism-based
Summary of the method: (§1)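 Fasted male Sprague-Dawley rats given compounds iv by cassette dosing at 0.2 mg/kg (as free base). Plasma and stomach sampled at 10 min, 1, 4 and 24 h. Plasma and 20% stomach homogenate in saline deproteinized with acetonitrile containing internal standard, then LC/MS/MS. AUC calculated for plasma and stomach. Values are averages of three rats.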

[5] = Drug uptake in Sprague-Dawley rat stomach at 0.2 mg/kg, iv administered as cassette dose after 4 hrs by LC-MS/MS analysis; assay type: ADME, organism-based; settings: read-out: Drug uptake; summary of the method: as §1
Stomach = experiment: AUC in Sprague-Dawley rat stomach at 0.2 mg/kg, iv administered as cassette dose by LC-MS/MS analysis; assay type: ADME, organism-based; settings: in vivo; summary of the method: as §1
[6] = Plasma concentration in Sprague-Dawley rat at 0.2 mg/kg, iv administered as cassette dose after 1 hr by LC-MS/MS analysis; assay type: ADME, organism-based; summary of the method: as §1
[7] = Drug uptake in Sprague-Dawley rat stomach at 0.2 mg/kg, iv administered as cassette dose after 1 hr by LC-MS/MS analysis; assay type: ADME, organism-based; settings: read-out: Drug uptake; summary of the method: as §1
[8] = Plasma concentration in Sprague-Dawley rat at 0.2 mg/kg, iv administered as cassette dose after 10 mins by LC-MS/MS analysis; assay type: ADME, organism-based; summary of the method: as §1
[9] = Drug uptake in Sprague-Dawley rat stomach at 0.2 mg/kg, iv administered as cassette dose after 24 hrs by LC-MS/MS analysis; assay type: ADME, organism-based; settings: read-out: Drug uptake; summary of the method: as §1
[10] = Drug uptake in Sprague-Dawley rat stomach at 0.2 mg/kg, iv administered as cassette dose after 10 mins by LC-MS/MS analysis; assay type: ADME, organism-based; settings: read-out: Drug uptake; summary of the method: as §1
hERG (KCNH2) = hERG (KCNH2) (Homo sapiens, UniProt Q12809); experiment: Inhibition of human ERG expressed in HEK cells at 10 uM at -75 mV holding potential by Whole-cell voltage clamp assay relative to control; assay type: cell-based; settings: HEK cells expressing human ERG
Chain of hERG (KCNH2) (Q12809 whole entry): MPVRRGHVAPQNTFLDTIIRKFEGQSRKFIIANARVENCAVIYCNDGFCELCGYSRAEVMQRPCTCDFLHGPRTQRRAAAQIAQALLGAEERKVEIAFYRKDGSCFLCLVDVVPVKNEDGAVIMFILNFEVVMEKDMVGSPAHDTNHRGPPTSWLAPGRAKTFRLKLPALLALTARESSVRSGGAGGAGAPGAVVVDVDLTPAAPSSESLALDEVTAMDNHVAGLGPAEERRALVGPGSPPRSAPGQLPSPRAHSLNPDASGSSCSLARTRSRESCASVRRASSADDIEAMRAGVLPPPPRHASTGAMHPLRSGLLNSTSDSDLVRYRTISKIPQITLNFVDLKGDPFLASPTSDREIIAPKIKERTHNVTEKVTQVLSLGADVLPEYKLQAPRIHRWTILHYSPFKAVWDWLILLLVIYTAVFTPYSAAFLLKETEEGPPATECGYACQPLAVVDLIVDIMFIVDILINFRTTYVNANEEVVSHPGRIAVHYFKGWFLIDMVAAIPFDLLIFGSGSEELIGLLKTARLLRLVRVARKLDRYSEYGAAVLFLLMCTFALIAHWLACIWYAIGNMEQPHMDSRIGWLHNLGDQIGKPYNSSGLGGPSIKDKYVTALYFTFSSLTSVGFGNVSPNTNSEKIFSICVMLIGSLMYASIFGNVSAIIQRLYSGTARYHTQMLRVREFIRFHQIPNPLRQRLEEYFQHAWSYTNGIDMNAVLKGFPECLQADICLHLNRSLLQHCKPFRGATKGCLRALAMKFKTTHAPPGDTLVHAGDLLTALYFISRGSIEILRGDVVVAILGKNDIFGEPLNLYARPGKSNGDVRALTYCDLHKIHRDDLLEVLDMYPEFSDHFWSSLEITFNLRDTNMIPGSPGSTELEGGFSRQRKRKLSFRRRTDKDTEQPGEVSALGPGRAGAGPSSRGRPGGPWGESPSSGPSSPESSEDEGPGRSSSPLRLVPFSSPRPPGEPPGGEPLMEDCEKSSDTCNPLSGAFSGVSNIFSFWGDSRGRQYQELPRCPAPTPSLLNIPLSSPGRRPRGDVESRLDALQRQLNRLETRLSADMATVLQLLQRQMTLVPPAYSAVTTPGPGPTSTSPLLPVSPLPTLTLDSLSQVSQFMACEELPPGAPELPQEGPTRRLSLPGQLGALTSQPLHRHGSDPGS

CNCc1cn(S(=O)(=O)c2cncc(Cl)c2)c(-c2cccnc2F)c1F
viability at 24 h, 100 µM [1]: 66.9%
inhibition at 0.25 h, 10 µM (CYP3A4): 45.9%
logD [2]: 1.44
IC50 [3]: 160 nM

CNCc1cn(S(=O)(=O)c2ncccc2C)c(-c2cccnc2F)c1F
inhibition in vivo at 1 mg/kg (Rattus norvegicus): 54%
viability at 24 h, 100 µM [1]: 79.1%
inhibition at 0.25 h, 10 µM (CYP3A4): 29%
logD [2]: 0.32
IC50 [3]: 510 nM

CNCc1cn(S(=O)(=O)c2cccs2)c(-c2cccnc2F)c1F
AUC [4]: 42 ng·h/mL
inhibition in vivo at 1 mg/kg (Rattus norvegicus): 98%
concentration at 4 h [5]: 827 ng/g
viability at 24 h, 100 µM [1]: 77.5%
AUC (Stomach): 11717 ng·h/g
inhibition at 0.25 h, 10 µM (CYP3A4): 20.5%
concentration at 1 h [6]: 12.2 ng/mL
logD [2]: 0.54
IC50 [3]: 72 nM
concentration at 1 h [7]: 955 ng/g
concentration at 10 min [8]: 36.6 ng/mL
concentration at 24 h [9]: 17.4 ng/g
concentration at 10 min [10]: 412 ng/g
inhibition at 10 µM (hERG (KCNH2)): 56.1%

CNCc1cn(S(=O)(=O)c2cccnc2)c(-c2cccnc2F)c1F
AUC [4]: 54 ng·h/mL
inhibition in vivo at 1 mg/kg (Rattus norvegicus): 98%
concentration at 4 h [5]: 629 ng/g
AUC (Stomach): 10277 ng·h/g
inhibition at 0.25 h, 10 µM (CYP3A4): 14.4%
concentration at 1 h [6]: 15 ng/mL
IC50 [3]: 49 nM
concentration at 1 h [7]: 752 ng/g
concentration at 10 min [8]: 51.5 ng/mL
concentration at 24 h [9]: 130 ng/g
concentration at 10 min [10]: 602 ng/g

CNCc1cc(-c2cccnc2F)n(S(=O)(=O)c2cccnc2)c1
AUC [4]: 35 ng·h/mL
inhibition in vivo at 1 mg/kg (Rattus norvegicus): 96%
concentration at 4 h [5]: 541 ng/g
AUC (Stomach): 7646 ng·h/g
inhibition at 0.25 h, 10 µM (CYP3A4): 4.2%
concentration at 1 h [6]: 8.4 ng/mL
IC50 [3]: 210 nM
concentration at 1 h [7]: 532 ng/g
concentration at 10 min [8]: 37.1 ng/mL
concentration at 24 h [9]: 19.6 ng/g
concentration at 10 min [10]: 420 ng/g

CNCc1cc(-c2cccnc2F)n(S(=O)(=O)c2ccsc2)c1
AUC [4]: 29 ng·h/mL
inhibition in vivo at 1 mg/kg (Rattus norvegicus): 98%
concentration at 4 h [5]: 640 ng/g
AUC (Stomach): 9152 ng·h/g
inhibition at 0.25 h, 10 µM (CYP3A4): 1.4%
concentration at 1 h [6]: 8.9 ng/mL
IC50 [3]: 32 nM
concentration at 1 h [7]: 614 ng/g
concentration at 10 min [8]: 23.5 ng/mL
concentration at 24 h [9]: 41.7 ng/g
concentration at 10 min [10]: 407 ng/g

CNCc1cn(S(=O)(=O)c2ccco2)c(-c2cccnc2F)c1F
AUC [4]: 26 ng·h/mL
inhibition in vivo at 1 mg/kg (Rattus norvegicus): 75%
concentration at 4 h [5]: 254 ng/g
viability at 24 h, 100 µM [1]: 90.8%
AUC (Stomach): 4566 ng·h/g
inhibition at 0.25 h, 10 µM (CYP3A4): 5.6%
concentration at 1 h [6]: 6.5 ng/mL
logD [2]: 0.2
IC50 [3]: 79 nM
concentration at 1 h [7]: 706 ng/g
concentration at 10 min [8]: 26.5 ng/mL
concentration at 10 min [10]: 592 ng/g
inhibition at 10 µM (hERG (KCNH2)): 28.7%

CNCc1cn(S(=O)(=O)c2ccoc2)c(-c2cccnc2F)c1F
AUC [4]: 41 ng·h/mL
inhibition in vivo at 1 mg/kg (Rattus norvegicus): 95%
concentration at 4 h [5]: 194 ng/g
viability at 24 h, 100 µM [1]: 100%
AUC (Stomach): 3865 ng·h/g
inhibition at 0.25 h, 10 µM (CYP3A4): 12.8%
concentration at 1 h [6]: 11.5 ng/mL
logD [2]: 0.45
IC50 [3]: 60 nM
concentration at 1 h [7]: 688 ng/g
concentration at 10 min [8]: 37.4 ng/mL
concentration at 10 min [10]: 635 ng/g
inhibition at 10 µM (hERG (KCNH2)): 44.5%

CNCc1cn(S(=O)(=O)c2cncc(C)c2)c(-c2cccnc2F)c1F
inhibition in vivo at 1 mg/kg (Rattus norvegicus): 87%
viability at 24 h, 100 µM [1]: 86.9%
inhibition at 0.25 h, 10 µM (CYP3A4): 49.7%
logD [2]: 0.61
IC50 [3]: 140 nM

CNCc1cn(S(=O)(=O)c2cccc(F)n2)c(-c2cccnc2F)c1F
viability at 24 h, 100 µM [1]: 74%
inhibition at 0.25 h, 10 µM (CYP3A4): 46%
logD [2]: 0.7
IC50 [3]: 240 nM

CNCc1cn(S(=O)(=O)c2ccc(F)cn2)c(-c2cccnc2F)c1F
AUC [4]: 22 ng·h/mL
inhibition in vivo at 1 mg/kg (Rattus norvegicus): 87%
concentration at 4 h [5]: 347 ng/g
viability at 24 h, 100 µM [1]: 86.5%
AUC (Stomach): 5179 ng·h/g
inhibition at 0.25 h, 10 µM (CYP3A4): 21.7%
concentration at 1 h [6]: 5 ng/mL
logD [2]: 0.42
IC50 [3]: 100 nM
concentration at 1 h [7]: 526 ng/g
concentration at 10 min [8]: 25 ng/mL
concentration at 10 min [10]: 369 ng/g

CNCc1cn(S(=O)(=O)c2ccc(OC)cn2)c(-c2cccnc2F)c1F
AUC [4]: 52 ng·h/mL
inhibition in vivo at 1 mg/kg (Rattus norvegicus): 95%
concentration at 4 h [5]: 426 ng/g
viability at 24 h, 100 µM [1]: 80%
AUC (Stomach): 6761 ng·h/g
inhibition at 0.25 h, 10 µM (CYP3A4): 7.7%
concentration at 1 h [6]: 13.1 ng/mL
logD [2]: 0.64
IC50 [3]: 280 nM
concentration at 1 h [7]: 806 ng/g
concentration at 10 min [8]: 54.2 ng/mL
concentration at 10 min [10]: 624 ng/g
inhibition at 10 µM (hERG (KCNH2)): 17.6%

CNCc1cc(-c2cccnc2F)n(S(=O)(=O)c2cccs2)c1
AUC [4]: 27 ng·h/mL
inhibition in vivo at 1 mg/kg (Rattus norvegicus): 96%
concentration at 4 h [5]: 210 ng/g
AUC (Stomach): 3815 ng·h/g
concentration at 1 h [6]: 8.8 ng/mL
IC50 [3]: 32 nM
concentration at 1 h [7]: 592 ng/g
concentration at 10 min [8]: 20.8 ng/mL
concentration at 10 min [10]: 522 ng/g

CNCc1cn(S(=O)(=O)c2cccnc2Cl)c(-c2cccnc2F)c1F
AUC [4]: 33 ng·h/mL
concentration at 4 h [5]: 427 ng/g
viability at 24 h, 100 µM [1]: 86.9%
AUC (Stomach): 6568 ng·h/g
inhibition at 0.25 h, 10 µM (CYP3A4): 53.1%
concentration at 1 h [6]: 10.1 ng/mL
logD [2]: 0.75
IC50 [3]: 390 nM
concentration at 1 h [7]: 722 ng/g
concentration at 10 min [8]: 28 ng/mL
concentration at 10 min [10]: 539 ng/g

CNCc1cn(S(=O)(=O)c2cnccc2C)c(-c2cccnc2F)c1F
AUC [4]: 41 ng·h/mL
inhibition in vivo at 1 mg/kg (Rattus norvegicus): 98%
concentration at 4 h [5]: 251 ng/g
viability at 24 h, 100 µM [1]: 90.9%
AUC (Stomach): 4248 ng·h/g
inhibition at 0.25 h, 10 µM (CYP3A4): 40%
concentration at 1 h [6]: 8.4 ng/mL
logD [2]: 0.43
IC50 [3]: 120 nM
concentration at 1 h [7]: 618 ng/g
concentration at 10 min [8]: 50.1 ng/mL
concentration at 10 min [10]: 360 ng/g
inhibition at 10 µM (hERG (KCNH2)): 28.2%

CNCc1cc(-c2cccnc2F)n(S(=O)(=O)c2ccccn2)c1
inhibition in vivo at 1 mg/kg (Rattus norvegicus): 81%
inhibition at 0.25 h, 10 µM (CYP3A4): -9.7%
IC50 [3]: 120 nM

From ChEMBL document CHEMBL4020761, “Exploration of pyrrole derivatives to find an effective potassium-competitive acid blocker with moderately long-lasting suppression of gastric acid secretion” (Bioorg Med Chem, 2017)
